# In the EternaBench riboswitch data:
# Legend:
# MS2 coat protein [1] = assay: apparent Kd, MS2 coat protein; higher = weaker binding; RNA-MaP array; tryptophan 2.4 mM where present
# How it was run: (§1)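 On Illumina sequencing-chip clusters, designs were transcribed by stalled E. coli RNA polymerase and titrated with SNAP-549-labelled MS2 coat protein (0.7 or 1.5 nM, doubling to 3 µM), without and then with constant ligand, in 100 mM Tris-HCl pH 7.5, 80 mM KCl, 4 mM MgCl2, BSA, DTT, yeast tRNA and Tween-20. Apparent Kd is the median of filtered per-cluster curve fits to green signal normalised to red-channel RNA signal and control-cluster median Fmax.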
# MS2 coat protein [2] = assay: apparent Kd, MS2 coat protein; higher = weaker binding; RNA-MaP array; theophylline 2 mM where present
# How it was run: as §1
# [3] = designed as: OFF switch for tryptophan, no ligand
# [4] = ligand present: tryptophan, designed as: OFF switch for tryptophan
# [5] = designed as: ON switch for tryptophan, no ligand
# [6] = ligand present: tryptophan, designed as: ON switch for tryptophan
# [7] = designed as: ON switch for theophylline, no ligand
# [8] = ligand present: theophylline, designed as: ON switch for theophylline
# [9] = designed as: OFF switch for theophylline, no ligand
# [10] = ligand present: theophylline, designed as: OFF switch for theophylline
sequence,measurement,setting,value
AAAACAUGAGGAUCACCACAUGACAUGAGGCGAGGACCGGUACGGCCGCCACUCGACAUACAUGAGGAUCACCCAUGUUUGUUGU,apparent Kd,MS2 coat protein [1]; [3],217 nM
same,apparent Kd,MS2 coat protein [1]; [4],269 nM
AACUACUCGAGGUGAUCCUACGAGUGGCAACGAGGACCGGUACGGCCGCCACUCGAAUAAACAUGAGGAUCACCCAUGUACAAAU,apparent Kd,MS2 coat protein [1]; [5],81 nM
same,apparent Kd,MS2 coat protein [1]; [6],83.7 nM
AAGGCACGAGACAUGAGGAUCACCCAUGUUCGAGGACCGGUACGGCCGCCACUCGGUGGACUCAUGGUAAAGCCGGUGAGCCAAA,apparent Kd,MS2 coat protein [1]; [5],19.4 nM
same,apparent Kd,MS2 coat protein [1]; [6],37.2 nM
AAUAACAUGAGGAUCACCCAUGUAAGUAAACGAGGACCGGUACGGCCGCCACUCGAAUAAAUAAAGUACCGGUAAGAUCCAUAGA,apparent Kd,MS2 coat protein [1]; [5],21.3 nM
same,apparent Kd,MS2 coat protein [1]; [6],23.9 nM
AAUAAUAGGUGAUCCUAACGAGUGGCAUAACGAGGACCGGUACGGCCGCCACUCGAACAUGAGGAUCACCCAUGUAGUCACUCGA,apparent Kd,MS2 coat protein [1]; [5],189 nM
same,apparent Kd,MS2 coat protein [1]; [6],362 nM
AAUGGCCGUACCGGAAGGGUGAUCCUCAAACGAGGACCGGUACGGCCGCCACUCGAUAACAUGAGGAUCACCCAUGUAAUAAUAA,apparent Kd,MS2 coat protein [1]; [3],331 nM
same,apparent Kd,MS2 coat protein [1]; [4],389 nM
AAUGGUCGUACUGGAAUGGUGAUCCUCAAACGAGGACCGGUACGGCCGCCACUCGAUAACAUGAGGAUCACCCAUGUAAUAAUAA,apparent Kd,MS2 coat protein [1]; [3],40.7 nM
same,apparent Kd,MS2 coat protein [1]; [4],20.8 nM
ACAUGACAACAUGAGGAUCACCCAUGUCAUCGAGGACCGGUACGGCCGCCACUCGGUCAAUAUGAUACUUGUCAUGAACAUGAGG,apparent Kd,MS2 coat protein [1]; [3],18.7 nM
same,apparent Kd,MS2 coat protein [1]; [4],23.5 nM
ACAUGUUGGUGGUAUCUACGAAGGCGGAAACGAGGACCGGUACGGCCGCCACUCGGCGACAUGAGGAUCACCCAUGUGGUUAAGA,apparent Kd,MS2 coat protein [1]; [3],72 nM
same,apparent Kd,MS2 coat protein [1]; [4],46.4 nM
ACAUUGCGCUCGGCCGCCACUGGCUUAUGAUUAUAAGCAUUAAUGAACAUGAGGAUCACCCAUGUCAGGACCGGGAGCGAACCAU,apparent Kd,MS2 coat protein [1]; [5],14 nM
same,apparent Kd,MS2 coat protein [1]; [6],16.6 nM
AGACCCUUCACGGCCGCCACUCAUUUUAAGUAGAGAGAGUACAUGAGGAUCACCCAUGUGAGAGAGAGGACCGGGUGAGAUAUUA,apparent Kd,MS2 coat protein [1]; [5],17.5 nM
same,apparent Kd,MS2 coat protein [1]; [6],19.6 nM
AGCCGAAACCUUGAUACCAGAUCAUGCUGCACAUGAGGAUCACCCAUGUCGUUAAACAUGGUCCCUUGGCAGCAAGUUAGGAUCU,apparent Kd,MS2 coat protein [2]; [7],76.4 nM
same,apparent Kd,MS2 coat protein [2]; [8],23.9 nM
AGCGACAUGCGUGAUACCAGCUACAUGAGGAUCACCCAUGUACGUCAGAAAUGACUGUGUAGCCCUUGGCAGCAUAAUGCAUGUC,apparent Kd,MS2 coat protein [2]; [9],40.9 nM
same,apparent Kd,MS2 coat protein [2]; [10],70.5 nM
AGCGACAUGCGUGAUACCAGCUACAUGAGGAUCACCCAUGUGAGUAGGAAACUACUGUGUAGCCCUUGGCAGCACAGUGCAUGUC,apparent Kd,MS2 coat protein [2]; [9],10.5 nM
same,apparent Kd,MS2 coat protein [2]; [10],63.7 nM
AGUGUUAUAACUGAUACCAGACUUGCGCUUAAACAUGAGGAUCACCCAUGUAAAAUGGUUGUCCCUUGGCAGCAGAAAAUACACA,apparent Kd,MS2 coat protein [2]; [7],74.1 nM
same,apparent Kd,MS2 coat protein [2]; [8],21.6 nM
AUAAGUAAUGUUACGUGUUUUAUUACAGAUACCAGACUAUACGUUGUCCCUUGGCAGCUGAAUUACAUGAGGAUCACCCAUGUUG,apparent Kd,MS2 coat protein [2]; [9],15.1 nM
same,apparent Kd,MS2 coat protein [2]; [10],17.3 nM
AUACCUAAUGUUACAUUUUCCUUUUCAGAUACCAGACUUUACGUUGUCCCUUGGCAGCUGUAUCACAUGAGGAUCACCCAUGUUG,apparent Kd,MS2 coat protein [2]; [7],16.6 nM
same,apparent Kd,MS2 coat protein [2]; [8],16.9 nM
AUAUGAUCAUACGAUACCAGAAAUGGUAUUCCUUUAUUUCUUACAUGAGGAUCACCCAUGUUCCCUUGGCAGCGUAUGAUCAUAU,apparent Kd,MS2 coat protein [2]; [9],363 nM
same,apparent Kd,MS2 coat protein [2]; [10],123 nM
AUCCUCAAGAAUGAUACCAGACCAAACAUGAGGAUCACCCAUGUAUCAGGCAAUUGUUACGUCCCUUGGCAGCAUGUAAGCCGAC,apparent Kd,MS2 coat protein [2]; [7],54.9 nM
same,apparent Kd,MS2 coat protein [2]; [8],60.2 nM
AUGUUUGUGUGAGAUACCAGUGAGGCCACAUGAGGAUCACCCAUGUCCCUCACUCCGGCCCACCCUUGGCAGCUCUUAUAGAAAA,apparent Kd,MS2 coat protein [2]; [9],10 nM
same,apparent Kd,MS2 coat protein [2]; [10],59.6 nM
AUGUUUGUGUGAGAUACCAGUGAGGCCACAUGAGGAUCACCCAUGUCCCUCACUCCGGCCCACCCUUGGCAGCUCUUAUAGUAAA,apparent Kd,MS2 coat protein [2]; [9],9.5 nM
same,apparent Kd,MS2 coat protein [2]; [10],39.4 nM
CACUUCAUGUGAGAUACCAGUGCCUUACAUGAGGAUCACCCAUGUCGUAAUGUGGAGAAGCACCCUUGGCAGCUCGCUUCGAGUG,apparent Kd,MS2 coat protein [2]; [7],83.9 nM
same,apparent Kd,MS2 coat protein [2]; [8],71.7 nM
CAUACUUUAUCCUAUGAGCCUAUUUGUGAUACCAGCAUCUAAAUUUGCCCUUGGCAGCACUUACAUGAGGAUCACCCAUGUUUUA,apparent Kd,MS2 coat protein [2]; [7],26.8 nM
same,apparent Kd,MS2 coat protein [2]; [8],40.7 nM
CAUUAUGUAACUGAUACCAGUGUACUGACAUGAGGAUCACCCAUGUUGGGUUUUGUUGUACACCCUUGGCAGCAGAAUCAUAAUG,apparent Kd,MS2 coat protein [2]; [9],63.5 nM
CCAUACGUAACUGAUACCAGUGUACUGACAUGAGGAUCACCCAUGUUGGGUUUUGUUGUACACCCUUGGCAGCAGAAUCGUAUGG,apparent Kd,MS2 coat protein [2]; [9],69 nM
same,apparent Kd,MS2 coat protein [2]; [10],101 nM
CCUGCGUUUCUUUUCUUUCGCAGGAAUGAUACCAGUAGGGAAACCUACCCUUGGCAGCAUGGGACAUGAGGAUCACCCAUGUAAU,apparent Kd,MS2 coat protein [2]; [7],439 nM
same,apparent Kd,MS2 coat protein [2]; [8],89.3 nM
